This note sets out measurements from publication PMC12278818 (RSC Advances, 2025).

For data set [1], the system named is Mycobacterium tuberculosis H37Rv. Kind of data set: Microplate alamar blue assay. Type of data set: cell-based. To be noted: MABA, 7 days, unit as printed mg mL^−1.
Data set [2] deals with mouse macrophage cell line (RAW 264.7). The conditions noted are these: RAW 264.7, 48 h, MTT.
In data set [3] the target is InhA enzyme (Mycobacterium tuberculosis, UniProt P9WGR1). Kind of data set: InhA enzyme inhibition assay. Type of data set: biochemical, M. tuberculosis. The conditions noted are these: for inhibition at 50 µM: read-out: % inhibition InhA at 50 μM of inhibitor.
Data set [4] deals with A549 cell line. Kind of data set: MTT-based cytotoxicity on lung cancer cell line. On the set-up: species or system human. An outline of the steps:
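A549 lung cancer cells were exposed to test compounds for 24 h, with cisplatin as the reference. Viability was measured by MTT: viable cells reduce the dye to formazan crystals, which are dissolved in solvent and read at 570 nm. IC50 is the half-maximal inhibitory concentration.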

Sequence of InhA enzyme (P9WGR1 whole entry, looked up): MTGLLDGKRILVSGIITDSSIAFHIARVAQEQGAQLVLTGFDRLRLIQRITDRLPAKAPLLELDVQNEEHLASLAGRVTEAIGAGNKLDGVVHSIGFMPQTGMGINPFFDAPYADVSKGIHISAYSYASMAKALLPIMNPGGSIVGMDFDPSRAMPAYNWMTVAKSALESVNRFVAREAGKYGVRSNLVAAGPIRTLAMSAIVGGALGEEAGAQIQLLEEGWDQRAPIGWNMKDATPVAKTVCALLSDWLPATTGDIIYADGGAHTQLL

“4-(4-(1H-Pyrrol-1-yl)phenyl)-6-(furan-3-yl)pyrimidin-2-amine [Compound 4b]” yielded an MIC values in data set [1] of 25 mg/mL.
As a reminder, the inhibition is the relative decrease from the control value, in per cent. Turning to `CC(C)c1ccc(C=CC(=O)c2ccc(-n3cccc3)cc2)cc1` [Compound 3k, 1-(4-(1H-Pyrrol-1-yl)phenyl)-3-(4-isopropylphenyl)prop-2-en-1-one], in data set [2], the “% Toxicity at 25 μg mL^−1” value came out at 30.1%. The inhibition at 50 µM in data set [3] was 36%.
In data set [1], “1-(4-(1H-Pyrrol-1-yl)phenyl)-6-phenylhexa-2,5-dien-1-one [Compound 3r]” came in with an MIC values greater than 25 mg/mL.
Regarding `COc1cccc(-c2cc(-c3ccc(-n4cccc4)cc3)nc(N)n2)c1O` [Compound 4u, 2-(6-(4-(1H-Pyrrol-1-yl)phenyl)-2-aminopyrimidin-4-yl)-6-methoxyphenol], the “% Toxicity at 25 μg mL^−1” value in data set [2] turned out to be 19.10%. Also, the “% inhibition InhA at 50 μM of inhibitor” value in data set [3] (50 μM inhibitor) is “no inhibition”. Further, the inhibition at 50 µM in data set [3] was less than 5%.
`O=C(C=Cc1cccs1)c1ccc(-n2cccc2)cc1` [Compound 3l, 1-(4-(1H-Pyrrol-1-yl)phenyl)-3-(thiophen-2-yl)prop-2-en-1-one]: in data set [2], the “% Toxicity at 25 μg mL^−1” value came out at 26.6%. Moreover, in data set [3], the inhibition at 50 µM was 36%.
In data set [1], “1-(4-(1H-Pyrrol-1-yl)phenyl)-6-(4-(dimethyl amino)phenyl)hexa-2,5-dien-1-one [Compound 3v]” displayed an MIC values of 25 mg/mL.
A word on the IC50: it is the concentration that gives 50% inhibition. A higher IC50 goes with a need for much substance. As to `COc1ccc(-c2cc(-c3ccc(-n4cccc4)cc3)nc(N)n2)c(OC)c1` [Compound 4c, 4-(4-(1H-Pyrrol-1-yl)phenyl)-6-(2,4-dimethoxyphenyl)pyrimidin-2-amine], the “% Toxicity at 25 μg mL^−1” value in data set [2] turned out to be 25.80%. Also, the inhibition at 50 µM in data set [3] is 16%. Besides, 55.1 µM corresponded to half-maximal inhibition in data set [4] (Homo sapiens, A549) (IC50).
Take `COc1ccc(-c2cc(-c3ccc(-n4cccc4)cc3)nc(N)n2)cc1` [Compound 4g, 4-(4-(1H-Pyrrol-1-yl)phenyl)-6-(4-methoxyphenyl)pyrimidin-2-amine]: the “% Toxicity at 25 μg mL^−1” value in data set [2] worked out at 19.09%. For the same molecule, the inhibition at 50 µM in data set [3] is 36%. The IC50 in data set [4] (Homo sapiens, A549) is 49.4 µM.
`N.N.[Cl][Pt][Cl]` [Cisplatin, reference compound] returned a half-inhibitory concentration (IC50) in data set [4] (A549, MTT) of 9.9 µM.
As to `CC(C)c1ccc(-c2cc(-c3ccc(-n4cccc4)cc3)nc(N)n2)cc1` [Compound 4k, 4-(4-(1H-Pyrrol-1-yl)phenyl)-6-(4-isopropylphenyl)pyrimidin-2-amine], the “% Toxicity at 25 μg mL^−1” value in data set [2] amounted to 28.90%. Further, in data set [3], the inhibition at 50 µM amounted to 10%. The same molecule returned a concentration for half-maximal inhibition (IC50) in data set [4] (Homo sapiens, A549) of 123 µM.
As for `Nc1nc(-c2ccc(-n3cccc3)cc2)cc(-c2ccc(Cl)cc2Cl)n1` [Compound 4h, 4-(4-(1H-Pyrrol-1-yl)phenyl)-6-(2,4-dichlorophenyl)pyrimidin-2-amine], the “% Toxicity at 25 μg mL^−1” value in data set [2] was 26.80%. The inhibition at 50 µM in data set [3] is less than 5%. For the same molecule, half-maximal inhibition in data set [4] (Homo sapiens, A549) (IC50) was put at 105 µM.
